Screening results: PubChem BioAssay, several laboratories
Hits are enriched below; roughly 3.5% of the tested compounds scored in any of these assays.
Efa HMGR inh – blocks class II HMG-CoA reductase of Enterococcus faecalis. purified E. faecalis HMGR, NADPH absorbance 340 nm kinetic. inhibition, % at 10 µM. 190,000 tested, 0.41% active;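 active means inhibition above a set limit, the median over all tested compounds plus 3 SD, cut at about 9.5% in these data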;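 further: enzyme runs in reverse so mevalonate oxidation gives rising NADPH absorbance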
RAM inhibit – inhibitors of the yeast RAM network | inhibition, % at 50 µM | S. cerevisiae dse1pr::URA3 reporter, 5-FOA growth OD615, 2 d; analog-sensitive cbk1-as2 kinase mutant strain | 190,000 tested, 1.8% active;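 active means inhibition above a set limit, 3 SD over mean compound inhibition, cut at about 8.4% in these data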;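 further: inhibition rescues growth on 5-FOA so higher OD means more RAM inhibition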
Yeast lifespan up – yeast lifespan extension; S. cerevisiae growth with nicotinamide, OD615; deaD strain in restrictive glucose medium; 130,000 tested, 0.68% active; inhibition of the nicotinamide effect, % at 10 µM;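 active means inhibition above a set limit, placed 3 SD over the median of all compounds, cut at about 26% in these data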
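Buffer or medium: CSMM-D glucose medium, restrictive; test system: modified budding yeast, DeaD strain; compound: single dose 10 µM compound, 0.25% DMSO; schedule: culture preincubation 4 h, compound exposure 48 h, both 30 °C; detection: optical density (absorbance) at 615 nm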
bCat nuc transl – modulators of beta-catenin nuclear translocation; nuclear translocation activity, % at 5 µM; AID 1665; HeLa beta-catenin nuclear translocation, immunofluorescence imaging; 190,000 tested, 0.3% active;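 active means nuclear translocation activity above 50% at 5 µM, with a well cell count of 50 or more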;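 further: per-cell ratio of nuclear to cytoplasmic median beta-catenin stain intensity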
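Test system: human HeLa cells, endogenous beta-catenin. Times: 24 h compound exposure, 37°C. Measured by: beta-catenin immunofluorescence imaging with DAPI.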
MT stabilize HCS – microtubule stabilization, imaging screen; HeLa tubulin immunostaining HCS, 24 h; share of cells brighter than vehicle mean+2SD; % tubulin-high responders, % at 10 µM; 200,000 tested, 0.83% active;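 active means plate Z-score above 3 for both tubulin-high and condensed-nucleus cell shares, with cell loss under 80%, at 10 µM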;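 further: anti alpha tubulin signal scored within the nucleus-defined area of each cell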
Yeast growth inh – reduces growth of yeast BB579 in restrictive medium | S. cerevisiae BB579 growth, OD615, 48 h | inhibition, % at 10 µM | 140,000 tested, 0.51% active | AID 804;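 active means inhibition above a set limit, 3 SD over the mean compound inhibition, cut at about 44% in these data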
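Material: Saccharomyces cerevisiae DeaD strain BB579, replicative lifespan model yeast; buffer or medium: CSMM-D restrictive synthetic medium containing dextrose (glucose); compound: 10 µM single dose, DMSO 0.25%; timing: 48 h compound exposure at 30 °C after 4 h preincubation; signal: turbidity as optical density at 615 nm; benchmarks: positive control amphotericin B 10 µg/mL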
Hits are given with their value; n = inactive; x = no result shown.

SMILES	Efa HMGR inh	RAM inhibit	Yeast lifespan up	bCat nuc transl	MT stabilize HCS	Yeast growth inh
COC(=O)C1=C(C)N(Cc2ccco2)C(=O)/C1=C\c1ccc(N(C)C)cc1	n	n	n	n	n	n
Cc1cc(NC(=O)CSc2nc(-c3ccco3)cc(C(F)(F)F)n2)no1	n	n	x	n	39	n
CCOc1ccc(CNC(=O)CCn2c(=O)oc3ccccc32)cc1	n	n	n	n	n	n
CN(C)CCCn1c(N)c(S(=O)(=O)c2ccccc2)c2nc3ccccc3nc21	x	x	x	n	x	x
O=C(/C=C/c1ccco1)N1CCN(c2ncccn2)CC1	n	n	n	x	9.8	n
O=C(Nc1ccccc1)Nc1ccc(C(=O)N2CCCC2)cc1	9.6	n	x	n	n	x
CCN(CC)S(=O)(=O)c1ccc(NC(=O)C2c3ccccc3Oc3ccccc32)cc1	n	8.6	n	n	n	n
Cc1cccc(-c2noc(CN(C(=O)CCc3ccccc3)C(C)C)n2)c1	n	n	n	n	n	n
O=C(Nc1ccc(N2CCCCC2)cc1)c1ccc2ccccc2n1	n	n	x	n	n	x
Cc1cc(C)cc(Oc2ccccc2CO)c1	n	n	x	n	n	x
C/C(=N\O)C(C)(C)Nc1ccccc1F	x	x	x	n	x	x
CN1CCN(NC(=O)c2ccc(Br)s2)CC1	x	x	x	n	x	x
CCOC(=O)c1nn(-c2ccc(OCC)cc2)c2nc(-c3cccc(OC)c3)c(C#N)c(=O)n12	n	9.7	n	n	n	n
COc1ccc(/C=N/NC(=O)c2cccnc2)cc1CSc1ccccn1	x	x	x	65	x	x
Cc1ccc(C)c(C(=O)OCC(=O)Nc2ccc(N3CCOCC3)cc2)c1	n	n	x	n	n	x
O=C1CN2CCC1C/C2=C\c1ccnc2c(Cl)cccc12 (stereo not drawn)	x	x	x	n	x	x
CC(C)C(NC(=O)c1ccc(F)cc1)C(=O)NCC1CCCO1 (stereo not drawn)	x	x	x	n	x	x
COc1n[nH]c(C(=O)NCc2ccccc2)c1[N+](=O)[O-]	12	n	x	n	n	x
C/C(=N/NC(=O)CNC(=O)C(c1ccccc1)c1ccccc1)c1ccco1	x	x	x	n	x	x
CCCn1c(NCc2ccccc2NS(=O)(=O)c2ccc(C)cc2)nc2ccccc21	n	n	n	n	21	n
CSC1=N/C(=C\c2cccc(F)c2)C(=O)S1	n	n	n	x	n	n
CN(c1ccccc1)C1CCCCC1NS(=O)(=O)c1ccc(Cl)cc1 (stereo not drawn)	n	n	36	n	n	n
CSc1cc(C)c(OCC(=O)Nc2ccc(NC(C)=O)cc2)c(C)c1	n	n	x	n	n	x
COc1cccc(Cc2n[nH]c(=S)n2Cc2ccco2)c1	x	x	x	n	x	x
CC(C)CN=Cc1c(O)c([N+](=O)[O-])cc2oc3c(c12)CCCC3	n	n	n	n	n	68.1
SMILES	Efa HMGR inh	RAM inhibit	Yeast lifespan up	bCat nuc transl	MT stabilize HCS	Yeast growth inh
COc1ccc(OC)c2c1sc(=NC(=O)c1cccc(N3C(=O)CCC3=O)c1)n2C	n	n	n	n	n	n
CCCn1c(SCC(=O)Nc2ccc(C(=O)Nc3ccccc3OC)cc2)n[nH]c1=O	n	9.2	x	n	n	x
CC1CCCC2(C1)NC(=S)c1c(sc3c1CCCC3)N2 (stereo not drawn)	n	n	n	n	n	85.7
COc1ccc(N(C(=O)CCl)C(C(=O)NCCc2ccccc2)c2cccs2)cc1Cl (stereo not drawn)	n	n	n	n	n	n
Clc1ccccc1N/N=C/c1ccc2c(c1)OCO2	n	n	n	n	n	90
Cc1onc(-c2ccc(Cl)cc2Cl)c1-c1csc(COc2ccccc2)n1	x	x	x	n	x	x
O=C(O)c1ccc(N(c2ccccc2)c2ccccc2)cc1	n	n	x	n	n	44.4
C#CCNC(=O)C1=C[C@@H](c2ccc(C(F)(F)F)cc2)[C@H](CCCO)[C@@H](OCC)O1	n	n	x	n	n	x
CC(C)CNC(=O)c1oc2ccccc2c1COc1ccccc1	n	8.9	n	n	n	n
O=C(c1cnn2c1NC(c1ccco1)CC2C(F)(F)F)N1CCN(c2cccc(Cl)c2)CC1 (stereo not drawn)	n	n	n	n	45	n
CCCCNC(=S)N(Cc1ccco1)Cc1cc2cc3c(cc2[nH]c1=O)OCCO3	n	8.5	n	n	n	n
O=C(O)C(Cc1ccccc1)N1C(=O)/C(=C/c2cccnc2)SC1=S (stereo not drawn)	x	x	x	n	x	x
COc1cc(C2Nc3cccc4cccc(c34)N2)cc(OC)c1OC(C)=O	n	n	n	n	16	n
COCCN(C(=O)CSc1nc2ccccc2c(=O)n1CC(C)C)c1c(N)n(Cc2ccccc2)c(=O)[nH]c1=O	n	n	x	n	n	x
CSc1nnc(-c2sccc2-n2cccc2)o1	n	n	x	n	n	x
Cc1ccc(Sc2cnn(-c3ccccc3)c(=O)c2Cl)cc1	n	n	31	n	n	n
CN(C)S(=O)(=O)c1ccc(C(=O)Nc2cc(S(=O)(=O)Nc3ccccc3Cl)ccc2N2CCCCC2)cc1	n	8.6	n	n	n	n
COC(=O)c1[nH]c2ccc(F)cc2c1NS(=O)(=O)c1ccc(F)c(C)c1	n	10	n	n	n	n
CCC(C(=O)Nc1cccc(C(=O)O)c1C)c1ccccc1 (stereo not drawn)	n	n	x	n	n	x
CCOC(=O)C1CCN(C(=O)Nc2cc(Cl)cc(Cl)c2)CC1	x	x	x	n	x	x
CC(C)(C)N(Cc1ccccc1)C(=O)c1ccc(Cl)cc1[N+](=O)[O-]	n	n	x	n	n	x
COc1ccc(C(=O)Nc2cc([N+](=O)[O-])ccc2N2CCCC2)cc1	n	8.5	x	n	n	x
CS(=O)(=O)N1CCCC(C(=O)Nc2ccc3c(c2)OCCO3)C1 (stereo not drawn)	n	n	x	n	n	x
CCN(CC)S(=O)(=O)c1cccc(NC(=O)COc2ncnc3sccc23)c1	n	n	x	n	n	x
CN(C)S(=O)(=O)c1cccc(NC(=O)c2cc3c(=O)n4ccccc4nc3s2)c1	n	n	n	n	n	n
SMILES	Efa HMGR inh	RAM inhibit	Yeast lifespan up	bCat nuc transl	MT stabilize HCS	Yeast growth inh
CC(Nc1ccc(Br)cn1)c1cc(Cl)ccc1O (stereo not drawn)	n	n	n	n	n	60.5
CCOc1ccccc1NC1=C(Cl)C(=O)N(Cc2ccccc2)C1=O	n	10.6	n	n	n	n
O=C(O)CCCCCCC1C(=O)NC(=O)N1CCC(O)C1CCCCC1 (stereo not drawn)	17	n	n	n	n	n
O=S(=O)(CCSc1nc2ccccc2s1)c1nc2ccccc2s1	n	n	n	n	11	n
CCOC(=O)C1CCCN(C(=O)c2cc3ccccc3oc2=O)C1 (stereo not drawn)	n	n	x	n	n	x
COc1ccc(-c2cc(-c3cccs3)c(C#N)c(SCC(=O)NCc3ccco3)n2)cc1	n	n	n	93.9	20.3	n
CCOC(=O)C1=C(C)N=C2SCCC(=O)N2C1c1ccc(OC)cc1 (stereo not drawn)	n	n	x	n	n	x
